Experimental findings from ChEMBL document CHEMBL3865807, “Syntheses and photodynamic activity of some glucose-conjugated BODIPY dyes” (Eur J Med Chem, 2016) are described below.

The nature of data set [1]: Photocytotoxicity against human A549 cells assessed as decrease in cell viability preincubated for 1 hr followed by 0.77 mW/cm2 white light irradiation for 80 mins measured after 24 hrs by MTT assay. The note with it: A549, light or radiation study. Format: functional, cell-based. In short, it runs like this:
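IC50 from MTT: A549 cells (1×10^4/well) given graded compound concentrations 1 h in serum-free DMEM (vehicle ≤0.1% DMSO), washed, photo-exposed 80 min at 0.77 mW/cm², regular medium 24 h; MTT 0.5 mg/mL 6 h, A550; viability relative to vehicle control; four replicates, three experiments, mean ± SEM.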

In data set [2] the test system is A549. In words: Photocytotoxicity against human A549 cells assessed as decrease in cell viability at 500 to 5000 nM preincubated for 1 hr followed by 0.77 mW/cm2 white light irradiation measured after 24 hrs by MTT assay. Format: functional, cell-based. The note with it: TDE = time-dependent effect. The method, boiled down:
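A549 cells (1×10^4/well), plated overnight, given compound for 1 h in serum-free medium, washed twice with PBS, irradiated 0.5, 1, 2 or 4 h at 0.77 mW/cm² (37 °C, 5% CO₂), then 24 h in regular medium; MTT 0.5 mg/mL for 6 h, formazan dissolved in 0.01 N HCl/10% SDS, A550.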
In general terms: Tetrazolium dyes change colour on reduction, which living cells bring about.

A short description of data set [3]: Cytotoxicity against human A549 cells assessed as decrease in cell viability up to 200 uM after 48 hrs under dark condition by MTT assay. Format: toxicity, cell-based. The conditions noted are these: a549, 48 h. The method, boiled down:
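Dark toxicity: A549 cells treated as in the MTT protocol (1 h compound exposure, serum-free medium, washed) with no light, then assessed at 48 h by MTT (0.5 mg/mL, 6 h, formazan in HCl/SDS, A550).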

In data set [4] the test system is A549. As to the kind of experiment: Photocytotoxicity against human A549 cells assessed as necrosis at 2.5 uM preincubated for 1 hr followed by 0.77 mW/cm2 white light irradiation for 80 mins measured after 2 hrs by trypan blue staining based phase contrast microscopy. The format is functional, cell-based. In short, it runs like this: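 Cells (1×10^5/well) on coverslips treated 1 h with dye (2.5 µM) or 0.1% DMSO, irradiated 80 min, serum added, 2 h later washed, stained with 0.1% trypan blue in PBS for 5 min, then viewed by phase-contrast microscopy at 40×.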

A short description of data set [5]: Drug uptake in cytoplasm of human A549 cells at 1 uM after 0.25 to 3 hrs by Hoechst 33342 staining based fluorescence microscopy. Format: ADME, cell-based. The note with it: a549, 1 µM. In short, it runs like this:
(§1)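 A549 cells on coverslips loaded with dyes (1 µM) for 0.25, 0.5, 1, 2 or 3 h at 37 °C, washed, counterstained with Hoechst 33342 (10 µM), mounted in 70% glycerol; red dye and blue nuclear fluorescence imaged by fluorescence microscopy (40×) and overlaid.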

For data set [6], the species on record is Bos taurus. In words: Binding affinity to calf thymus duplex DNA assessed as decrease in intensities of maximum absorption at 20 uM by spectrophotometric titration analysis.
Data set [7] is filed under the species Bos taurus. As to the kind of experiment: Binding affinity to calf thymus duplex DNA assessed as decrease in intensities of maximum absorption at 20 uM by spectrophotometric titration analysis.
The species named for data set [8] is Bos taurus. In words: Binding affinity to calf thymus duplex DNA by UV-visible spectra analysis.
A short description of data set [9]: Drug uptake in human A549 cells assessed as mean fluorescence intensity at 2.5 uM after 8 hrs by flow cytometry (reference value: 2.4 +/- 1.1). Format: ADME, cell-based. The conditions noted are these: a549, 8 h.
The nature of data set [10]: Drug uptake in human A549 cells assessed as mean fluorescence intensity at 2.5 uM after 16 hrs by flow cytometry (reference value: 2.4 +/- 1.1). The format is ADME, cell-based. The note with it: a549, 16 h. Background: In flow cytometry, cells or beads pass a laser one at a time.
Data set [11] in a line: Drug uptake in human A549 cells assessed as mean fluorescence intensity at 2.5 uM after 2 hrs by flow cytometry (reference value: 2.4 +/- 1.1). The format is ADME, cell-based. The note with it: a549, 2 h.
A short description of data set [12]: Drug uptake in human A549 cells assessed as mean fluorescence intensity at 2.5 uM after 4 hrs by flow cytometry (reference value: 2.4 +/- 1.1). The format is ADME, cell-based. The note with it: a549, 4 h.
Data set [13] is described as follows: Drug uptake in human A549 cells assessed as mean fluorescence intensity at 2.5 uM after 24 hrs by flow cytometry (reference value: 2.4 +/- 1.1). Format: ADME, cell-based. The note with it: a549, 24 h.
Data set [14] is described as follows: Drug uptake in human A549 cells at 1 uM after 0.25 to 3 hrs by Hoechst 33342 staining based fluorescence microscopy. Format: ADME, cell-based. The conditions noted are these: a549, 1 µM. In short, it runs like this:
as §1

Activity calls are given as the source filed them. The calls are words filed in the database; no cut-off is given here.

For `CCC1=C(C)C2=C(c3ccc(O)cc3)c3c(C)c(CC)c(C)n3[B-](F)(F)[N+]2=C1C`, in data set [1], the IC50 came to 2.1 µM. The results for the Activity entry (in the data set with A549 [2]; in [3]) were “Tde” and “Non-Toxic”, respectively. For the same molecule, in the data set with A549 [4], the outcome was Active. Also, the Drug uptake entry in data set [5] is “Active”.
As to `CCC1=C(C)C2=C(c3ccc(O[C@H]4O[C@H](CO)[C@@H](O)[C@H](O)[C@H]4O)cc3)c3c(C)c(CC)c(C)n3[B-](F)(F)[N+]2=C1C`, the IC50 in data set [1] is more than 10 µM. The Activity result in the data set with A549 [2] is “Tde”; in data set [3], “Non-Toxic”. In addition, the outcome in the data set listed under Bos taurus [6] and in the data set listed under Bos taurus [7] was Active. Moreover, the Kb in the data set listed under Bos taurus [8] worked out at 3.4 ×10⁴ /M. Further, the Drug uptake result in data set [5] is recorded as “Active”.
For the molecule `CCC1=C(C)C2=C(C)c3c(C)c(CC)c(C)n3[B-](F)(F)[N+]2=C1/C=C/c1ccc(O)cc1`, the IC50 in data set [1] was 6.5 µM. In addition, the Flu intensity worked out at 43.9 in data set [9]; 40.9 in data set [10]; 88 in data set [11]; 53.7 in [12]; 38.4 in [13]. Moreover, the figures for the Activity entry (in the data set with A549 [2]; in data set [3]) were “Tde” and “Non-Toxic”, respectively. The Drug uptake result in data set [5] was “Active”.
Turning to `CCC1=C(C)C2=C(C)c3c(C)c(CC)c(C)n3[B-](F)(F)[N+]2=C1C`, the IC50 in [1] turned out to be 6.8 µM. Further, the Drug uptake result in data set [14] is listed as “Active”.
Regarding `CCC1=C(C)C2=C(c3ccccc3)c3c(C)c(CC)c(C)n3[B-](F)(F)[N+]2=C1/C=C/c1ccc(O[C@H]2O[C@H](CO)[C@@H](O)[C@H](O)[C@H]2O)cc1`, the IC50 in data set [1] was 2.5 µM. In addition, the Activity result was “Tde” in the data set with A549 [2] and “Non-Toxic” in [3]. Also, the Drug uptake result in data set [5] is on record as “Active”.
Take `CCC1=C(C)C2=C(c3ccccc3)c3c(C)c(CC)c(C)n3[B-](F)(F)[N+]2=C1/C=C/c1ccc(O)cc1`: the IC50 in [1] stood at 6.4 µM. Moreover, the results for the Activity result (in the data set with A549 [2]; in data set [3]) were “Tde” and “Non-Toxic”, respectively. Besides, in [5], the Drug uptake result is “Active”.

What is called IC50 is the concentration that gives 50% inhibition.
